Results on 18 molecules are retold here after PubChem BioAssay AID652191 (Vanderbilt Specialized Chemistry Center, 2013).

For the experiment, the target named is Metabotropic glutamate receptor 5 (Rattus norvegicus) (UniProt P31424). Kind of experiment: [3H]methoxyPEPy displacement at rat mGlu5 – biochemical, HEK293A membranes, three-point Ki (AID 652191). The conditions noted are these: rmGlu5 HEK293A membranes. The gist of the method: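 Material – membranes from HEK293A cells with stable rat mGlu5 expression · Amount – 50 µg membranes per well · Also added – 2 nM [3H]methoxyPEPy · Schedule – 1 h shaking incubation of membranes, radioligand and compound, room temperature · Signal – Filtration separating bound radioligand, then scintillation counting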

SMILES strings stand for the structures. The source made the active and inactive calls. The rule behind the calls is not given here.

Metabotropic glutamate receptor 5 (Rattus norvegicus), sequence (P31424 whole entry, looked up): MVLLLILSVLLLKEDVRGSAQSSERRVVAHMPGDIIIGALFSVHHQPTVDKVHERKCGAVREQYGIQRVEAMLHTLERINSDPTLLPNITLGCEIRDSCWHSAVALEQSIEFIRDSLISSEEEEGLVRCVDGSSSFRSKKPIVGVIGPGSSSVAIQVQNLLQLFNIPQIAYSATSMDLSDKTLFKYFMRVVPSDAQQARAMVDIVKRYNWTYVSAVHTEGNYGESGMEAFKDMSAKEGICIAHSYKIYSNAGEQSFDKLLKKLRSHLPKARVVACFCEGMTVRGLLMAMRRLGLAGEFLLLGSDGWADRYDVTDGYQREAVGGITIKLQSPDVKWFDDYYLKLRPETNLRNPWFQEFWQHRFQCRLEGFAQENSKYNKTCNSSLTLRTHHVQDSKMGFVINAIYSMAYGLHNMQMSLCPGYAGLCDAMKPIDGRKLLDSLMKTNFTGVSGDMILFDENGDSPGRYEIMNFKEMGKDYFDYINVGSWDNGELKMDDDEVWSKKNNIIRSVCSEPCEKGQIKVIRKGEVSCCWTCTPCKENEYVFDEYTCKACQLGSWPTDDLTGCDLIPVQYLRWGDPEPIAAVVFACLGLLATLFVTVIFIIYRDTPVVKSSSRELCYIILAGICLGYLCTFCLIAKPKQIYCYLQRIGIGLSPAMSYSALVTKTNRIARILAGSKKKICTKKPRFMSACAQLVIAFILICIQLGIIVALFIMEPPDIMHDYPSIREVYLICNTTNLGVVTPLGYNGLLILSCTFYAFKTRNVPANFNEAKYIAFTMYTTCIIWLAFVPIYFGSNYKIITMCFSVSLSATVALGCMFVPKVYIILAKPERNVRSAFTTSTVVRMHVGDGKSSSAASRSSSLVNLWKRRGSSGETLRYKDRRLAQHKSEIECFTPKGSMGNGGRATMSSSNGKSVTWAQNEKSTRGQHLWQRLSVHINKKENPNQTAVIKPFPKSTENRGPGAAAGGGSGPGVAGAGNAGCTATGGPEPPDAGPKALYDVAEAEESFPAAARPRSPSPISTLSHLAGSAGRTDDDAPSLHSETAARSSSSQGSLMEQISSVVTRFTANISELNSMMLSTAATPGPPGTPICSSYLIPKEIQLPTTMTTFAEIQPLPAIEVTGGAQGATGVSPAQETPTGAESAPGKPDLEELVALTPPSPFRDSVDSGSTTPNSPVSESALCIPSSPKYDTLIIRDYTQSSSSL

As for `CC1CCN1C(=O)c1ccc(C#Cc2cccc(F)c2)cn1` (stereo not drawn), the Ki (usually the equilibrium dissociation constant of an inhibitor or competing ligand from its target) is 0.00483 µM.

For `CNC(=O)c1ccc(C#Cc2cccc(F)c2)cn1`, the Ki entry was “inactive”.

Consider `O=C(c1ccc(C#Cc2cccc(F)c2)cn1)N1CCC1`, for which the Ki was 0.04 µM.

For the molecule `O=C(c1ccc(C#Cc2cccc(F)c2)cn1)N1CCCC1`, the Ki is 0.02 µM.

In the case of `O=C(c1ccc(C#Cc2cccc(F)c2)nc1)N1CCC1`, the Ki result was “inactive”.

With `O=C(c1ccc(C#Cc2cccc(F)c2)cn1)N1CCC(F)(F)C1`, the Ki is 0.01 µM.

As for `O=C(c1ccc(C#Cc2cccc(F)c2)cn1)N1CCCCC1`, the Ki was 0.01 µM.

Regarding `O=C(c1ccc(C#Cc2cccc(F)c2)cn1)N1CC(O)(c2ccccc2)C1`, the Ki result is “inactive”.

Regarding `O=C(c1ccc(C#Cc2cccc(F)c2)cn1)N1CCCCCC1`, the Ki was 0.00382 µM.

As to `CNC(=O)c1ccc(C#Cc2cccc(F)c2)cc1`, the Ki result was “inactive”.

As for `O=C(c1ccc(C#Cc2cccc(F)c2)cn1)N1CC2CC2C1` (stereo not drawn), the Ki is 0.01 µM.

`O=C(c1ccc(C#Cc2cccc(F)c2)cn1)N1CCC(F)(F)CC1`: the Ki was 0.00442 µM.

As to `O=C(c1ccc(C#Cc2cccc(F)c2)cc1)N1CCOCC1`, the Ki result is “inactive”.

Regarding `O=C(c1ccc(C#Cc2cccc(F)c2)cc1)N1CCC1`, the Ki is 0.04 µM.

As for `O=C(c1ccc(C#Cc2cccc(F)c2)cn1)N1CCC(O)CC1`, the Ki result is “inactive”.

For the molecule `O=C(c1ccc(C#Cc2cccc(F)c2)cn1)N1CCOCC1`, the Ki was 0.07 µM.

With `O=C(c1ccc(C#Cc2cccc(F)c2)cn1)N1CC(F)C1`, the Ki is 0.07 µM.

With `O=C(c1ccc(C#Cc2cccc(F)c2)nc1)N1CCOCC1`, the Ki entry was “inactive”.
